Test results as given in ChEMBL document CHEMBL1143074, “Symplocamide A, a potent cytotoxin and chymotrypsin inhibitor from the marine Cyanobacterium Symploca sp” (J Nat Prod, 2008).
Activity calls are given as the source filed them. No cut-off for these calls is given here.

Key:
[1] = Inhibition of trypsin
In short: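 Trypsin (0.0023 mg/mL final, 2.75 BAEE U) was added to 0.45 mM BAEE in 64 mM NaH2PO4 pH 7.6 at 25 °C. Compound was premixed with substrate from a 1:2 EtOH dilution series (final 4.5 × 10-4 to 6.8 × 10^-6 M), against an EtOH blank. N-benzoyl-L-arginine formation was read at 253 nm for 5 min, and the 0.5–2 min interval was analyzed.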

[2] = Inhibition of chymotrypsin at 10 uM
[3] = Inhibition of trypsin at 10 uM
Leishmania donovani = experiment: Antiparasitic activity against Leishmania donovani LD-1S/MHOM/SD/00-strain 1S; type: functional, organism-based
[4] = Cytotoxicity against mouse Neuro2a cells; type: functional, cell-based; settings: N2a
NCI-H460 = experiment: Cytotoxicity against human H460 cells; type: functional, cell-based
Plasmodium falciparum = experiment: Antiparasitic activity against chloroquine-resistant Plasmodium falciparum W2 in microfluorimetric assay; type: functional, organism-based
[5] = Inhibition of chymotrypsin
In short: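 Spectrophotometric assay: 0.0025 mg/mL chymotrypsin (0.0086 U) with 0.53 mM BTEE in 38 mM Tris-HCl pH 7.8, 53 mM CaCl2, 0.5 mM HCl and 32% MeOH at 25 °C. Inhibitor (from MeOH dilutions, final 6.25 × 10-5 to 7.5 × 10^-9 M) was equilibrated with substrate before enzyme addition. Absorbance at 256 nm was followed for 5 min, and the 0.5–1.5 min interval was analyzed.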

Trypanosoma cruzi = experiment: Antiparasitic activity against Trypanosoma cruzi C4 clone; type: functional, organism-based

| Compound | IC50 [1] | Activity [2] | Activity [3] | further results |
| --- | --- | --- | --- | --- |
| CCC(=O)N[C@@H](CCC(N)=O)C(=O)N1CC(C)[C@@H]2OC(=O)[C@H]([C@@H](C)CC)NC(=O)[C@H](Cc3ccc(O)cc3)N(C)C(=O)[C@H]([C@@H](C)CC)N3C(=O)[C@H](CC[C@H]3O)NC(=O)[C@H](CC(C)C)NC(=O)[C@H]21 (stereo partly drawn) |  | inactive | inactive |  |
| CCCC(=O)N[C@@H](Cc1ccccc1)C(=O)N[C@@H](CCC(=O)O)C(=O)N[C@@H]1C(=O)N[C@@H](CCC(=O)O)C(=O)N[C@H]2CC[C@@H](O)N(C2=O)[C@@H](C(C)C)C(=O)N(C)[C@@H](Cc2ccccc2)C(=O)N[C@@H]([C@@H](C)CC)C(=O)O[C@@H]1C |  | inactive | inactive |  |
| CC(C)[C@H](NC(=O)[C@@H](C)NC(=O)[C@H](CCCc1ccc(O)cc1)NC(=O)[C@H](O)CO)C(=O)N[C@@H]1C(=O)N[C@@H](CCc2ccc(O)cc2)C(=O)N[C@H]2CC[C@@H](O)N(C2=O)[C@@H]([C@@H](C)O)C(=O)N(C)[C@@H](Cc2ccc(O)c(Br)c2)C(=O)N[C@@H](C(C)C)C(=O)O[C@@H]1C |  | inactive | inactive |  |
| CC(C)[C@@H]1NC(=O)[C@H](Cc2ccc(O)cc2)N(C)C(=O)[C@H](Cc2ccccc2)N2C(=O)[C@H](CC[C@H]2O)NC(=O)[C@H](CCCNC(=N)N)NC(=O)[C@@H](NC(=O)[C@@H](O)COS(=O)(=O)O)[C@@H](C)OC1=O [MICROPEPTIN 90] | 2080 nM | inactive |  |  |
| CC[C@@H](C)[C@@H]1NC(=O)[C@H](Cc2ccccc2)N(C)C(=O)[C@H]([C@@H](C)CC)N2C(=O)[C@H](CC[C@H]2O)NC(=O)[C@H](CCCCN)NC(=O)[C@@H](NC(=O)[C@@H](CCc2ccccc2)NC(=O)[C@@H](COS(=O)(=O)O)OC)[C@@H](C)OC1=O [OSCILLAPEPTIN F] | 180 nM | inactive |  |  |
| CC[C@H](C)[C@@H]1NC(=O)[C@H](Cc2ccccc2)N(C)C(=O)[C@H]([C@@H](C)CC)N2C(=O)[C@H](CC[C@H]2O)NC(=O)[C@H](CCCNC(=N)N)NC(=O)[C@@H](NC(=O)[C@H](O)COS(=O)(=O)O)[C@@H](C)OC1=O [CYANOPEPTOLIN S] | 240 nM |  |  |  |
| CCCC(=O)N[C@@H](CC(C)C)C(=O)N[C@@H](CCC(=O)O)C(=O)N[C@@H]1C(=O)N[C@@H](Cc2ccc(O)cc2)C(=O)N[C@H]2CC[C@@H](O)N(C2=O)[C@@H](C(C)C)C(=O)N(C)[C@@H](Cc2ccccc2)C(=O)N[C@@H]([C@@H](C)CC)C(=O)O[C@@H]1C |  | inactive | inactive |  |
| CCCC(=O)N[C@@H](CCC(N)=O)C(=O)N[C@@H]1C(=O)N[C@@H](CCCNC(N)=O)C(=O)N[C@H]2CC[C@@H](O)N(C2=O)[C@@H]([C@@H](C)CC)C(=O)N(C)[C@@H](Cc2ccc(OC)c(Br)c2)C(=O)N[C@@H](C(C)C)C(=O)O[C@@H]1C [SYMPLOCAMIDE A] | 80200 nM |  |  | IC50 (Leishmania donovani): > 9500 nM; IC50 [4]: 29 nM; IC50 (NCI-H460): 40 nM; IC50 (Plasmodium falciparum): 950 nM; IC50 [5]: 380 nM; IC50 (Trypanosoma cruzi): > 9500 nM |
| CC[C@H](C)[C@@H]1NC(=O)[C@H](Cc2ccc(O)cc2)N(C)C(=O)[C@H]([C@@H](C)CC)N2C(=O)C(CCC2O)NC(=O)[C@H](CC(C)C)NC(=O)[C@@H]2C(OC1=O)C(C)CN2C(=O)[C@H](CCC(N)=O)NC(C)=O (stereo in doubt; form 2) |  | inactive | inactive |  |
| CC(C)C[C@@H]1NC(=O)[C@@H](NC(=O)[C@@H](NC(=O)[C@H](C)NC(=O)[C@H](CCCc2ccc(O)cc2)NC(=O)[C@H](O)CO)C(C)C)[C@@H](C)OC(=O)[C@H](C(C)C)NC(=O)[C@H](Cc2ccc(O)c(Br)c2)N(C)C(=O)[C@H]([C@@H](C)O)N2C(=O)[C@H](CC[C@H]2O)NC1=O [LARGAMIDE D] |  |  | inactive | IC50 [5]: 10000 nM |
| CC[C@H](C)[C@@H]1NC(=O)[C@H](Cc2ccc(OC)cc2)N(C)C(=O)[C@H]([C@@H](C)O)N2C(=O)[C@H](CC[C@H]2O)NC(=O)[C@H](CC(C)C)NC(=O)[C@@H](NC(=O)[C@H](CCC(N)=O)NC(=O)[C@@H]2CCC(=O)N2)[C@@H](C)OC1=O |  | inactive | inactive |  |
| CC(=O)N[C@@H](CCC(N)=O)C(=O)N[C@@H]1C(=O)N[C@@H](CC(C)C)C(=O)N[C@H]2CC[C@@H](O)N(C2=O)[C@@H](Cc2ccccc2)C(=O)N(C)[C@@H](Cc2ccc(O)c(Cl)c2)C(=O)N[C@@H](C(C)C)C(=O)O[C@H]1C [CYANOPEPTOLIN 954] |  |  | inactive | IC50 [5]: 40 nM |
| CC(C)C[C@@H]1NC(=O)[C@@H](NC(=O)[C@@H](NC(=O)[C@@H](C)NC(=O)[C@H](CCCc2ccc(O)cc2)NC(=O)[C@H](O)CO)C(C)C)[C@@H](C)OC(=O)[C@H](C(C)C)NC(=O)[C@H](Cc2ccc(O)c(Cl)c2)N(C)C(=O)[C@H]([C@@H](C)O)N2C(=O)[C@H](CC[C@H]2O)NC1=O [LARGAMIDE E] |  |  | inactive | IC50 [5]: 10000 nM |
| CC(C)C[C@@H](NC(=O)[C@H](O)COS(=O)(=O)O)C(=O)N[C@@H]1C(=O)N[C@@H](CCCNC(=N)N)C(=O)N[C@H]2CC[C@@H](O)N(C2=O)[C@@H](CC(C)C)C(=O)N(C)[C@@H](Cc2ccc(O)cc2)C(=O)N[C@@H](C(C)C)C(=O)O[C@@H]1C | 9.6 nM |  |  |  |
| CCCCCCCC(=O)N[C@@H](CCC(=O)O)C(=O)N[C@@H]1C(=O)N[C@@H](CCCCN)C(=O)N[C@H]2CC[C@@H](O)N(C2=O)[C@@H](CC(C)C)C(=O)N(C)[C@@H](Cc2ccc(O)cc2)C(=O)N[C@@H](C(C)C)C(=O)O[C@@H]1C [MICROPEPTIN A] | 70 nM | inactive |  |  |
| CCCCCC(=O)N[C@@H](CCC(=O)O)C(=O)N[C@@H]1C(=O)N[C@@H](CCCNC(=N)N)C(=O)N[C@H]2CC[C@@H](O)N(C2=O)[C@@H](CC(C)C)C(=O)N(C)[C@@H](Cc2ccc(O)cc2)C(=O)N[C@@H](C(C)C)C(=O)O[C@@H]1C [MICROPEPTIN B] | 260 nM | inactive |  |  |

Second part, led by results:

| IC50 [1] | Activity [2] | Activity [3] | Compound | further results |
| --- | --- | --- | --- | --- |
| 100 nM | inactive |  | CCCCCC(=O)N[C@@H](CCC(=O)O)C(=O)N[C@@H]1C(=O)N[C@@H](CCCCN)C(=O)N[C@H]2CC[C@@H](O)N(C2=O)[C@@H](Cc2ccccc2)C(=O)N(C)[C@@H](Cc2c[nH]c3ccccc23)C(=O)N[C@@H](C(C)C)C(=O)O[C@@H]1C [MICROPEPTIN T2] |  |
| 200 nM | inactive |  | CCCCCC(=O)N[C@@H](CC(=O)O)C(=O)N[C@@H]1C(=O)N[C@@H](CCCNC(=N)N)C(=O)N[C@H]2CC[C@@H](O)N(C2=O)[C@@H]([C@@H](C)CC)C(=O)N(C)[C@@H](Cc2c[nH]c3ccccc23)C(=O)N[C@@H](C(C)C)C(=O)O[C@@H]1C [MICROPEPTIN SF995] |  |
| 4000 nM | inactive |  | CCCCCC(=O)N[C@@H](CC(=O)O)C(=O)N[C@@H]1C(=O)N[C@@H](CCCNC(=N)N)C(=O)N[C@H]2CC[C@@H](O)N(C2=O)[C@@H]([C@@H](C)CC)C(=O)N(C)[C@@H](CC(=O)c2ccccc2N)C(=O)N[C@@H](C(C)C)C(=O)O[C@@H]1C [MICROPEPTIN SD999] |  |
| 4360 nM | inactive |  | CC[C@H](C)[C@@H]1NC(=O)[C@H](Cc2ccc(O)cc2)N(C)C(=O)[C@H](Cc2ccccc2)N2C(=O)[C@H](CC[C@H]2O)NC(=O)[C@H](CCCNC(=N)N)NC(=O)[C@@H](NC(=O)[C@H](CC(=O)O)NC(C)=O)[C@@H](C)OC1=O [MICROPEPTIN E1964] |  |
| 3830 nM | inactive |  | CCCC(=O)N[C@@H](CC(=O)O)C(=O)N[C@@H]1C(=O)N[C@@H](CCCNC(=N)N)C(=O)N[C@H]2CC[C@@H](O)N(C2=O)[C@@H](Cc2ccccc2)C(=O)N(C)[C@@H](Cc2ccc(O)cc2)C(=O)N[C@@H]([C@@H](C)CC)C(=O)O[C@@H]1C [MICROPEPTIN EI992] |  |
| 8470 nM | inactive |  | CCCCCC(=O)N[C@@H](CC(=O)O)C(=O)N[C@@H]1C(=O)N[C@@H](CCCCN)C(=O)N[C@H]2CC[C@@H](O)N(C2=O)[C@@H]([C@@H](C)CC)C(=O)N(C)[C@@H](Cc2ccc(O)cc2)C(=O)N[C@@H](C(C)C)C(=O)O[C@@H]1C [MICROPEPTIN SD944] |  |
|  |  | inactive | CCCC(=O)N[C@@H](Cc1ccccc1)C(=O)N[C@@H](CCC(=O)O)C(=O)N[C@@H]1C(=O)N[C@@H](CC(C)C)C(=O)N[C@H]2CC[C@@H](O)N(C2=O)[C@@H](C(C)C)C(=O)N(C)[C@@H](Cc2ccccc2)C(=O)N[C@@H]([C@@H](C)CC)C(=O)O[C@@H]1C [MICROPEPTIN 88E] | IC50 [5]: 4900 nM |
|  |  | inactive | CC[C@H](C)[C@@H]1NC(=O)[C@H](Cc2ccc(OC)cc2)N(C)C(=O)[C@H]([C@@H](C)O)N2C(=O)[C@H](CC[C@H]2O)NC(=O)[C@H](CC(C)C)NC(=O)[C@@H](NC(=O)[C@H](CCC(N)=O)NC(=O)[C@@H](NC(=O)[C@@H](O)CO)C(C)C)[C@@H](C)OC1=O [PLANKTOPEPTIN BL1061] | IC50 [5]: 2100 nM |
|  |  | inactive | CCCCCC(=O)N[C@@H](CCC(N)=O)C(=O)N[C@@H]1C(=O)N[C@@H](Cc2ccc(O)cc2)C(=O)N[C@H]2CC[C@@H](O)N(C2=O)[C@@H](Cc2ccccc2)C(=O)N(C)[C@@H](Cc2ccc(O)cc2)C(=O)N[C@@H](C(C)C)C(=O)O[C@@H]1C [MICROPEPTIN T1] | IC50 [5]: 2850 nM |
